Source: PubChem BioAssay (several laboratories)
MIN6 prolif – inducers of beta-cell replication in MIN6 cells; MIN6 cells proliferation, ATPlite luminescence, 48 h; cells starved in 0.2% serum; 100% = growth in 10% serum; proliferation, % at 10 µM; actives 0.29% (n = 330,000);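 active = compounds whose signal lies at least 3.5 SD above the mean of all wells on their plate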;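 also: 0% = DMSO-treated cells in low-serum medium and 100% = 10% serum control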
UCH37 DUB inh – blocks the human deubiquitinase UCH37; Q9Y5K5; purified proteasome/UCH37, Ub-AMC cleavage fluorescence; inhibition, % (concentration not given with the values); actives 0.33% (n = 330,000); AID 588478;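 active = mean inhibition over replicate wells above about 20%, limit read from the data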;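 also: 0% = compound-free wells with enzyme and 100% = wells lacking proteasome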
Target sequence (Q9Y5K5 whole entry, looked up): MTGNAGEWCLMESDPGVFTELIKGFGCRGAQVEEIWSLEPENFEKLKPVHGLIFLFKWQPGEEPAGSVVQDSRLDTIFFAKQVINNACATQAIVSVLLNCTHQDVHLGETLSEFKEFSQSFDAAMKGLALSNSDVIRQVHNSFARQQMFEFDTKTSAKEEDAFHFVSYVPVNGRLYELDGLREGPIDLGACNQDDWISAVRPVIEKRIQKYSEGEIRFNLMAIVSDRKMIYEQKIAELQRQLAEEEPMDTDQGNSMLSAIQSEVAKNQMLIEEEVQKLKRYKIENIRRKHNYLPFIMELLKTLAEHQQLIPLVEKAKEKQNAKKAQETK
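Material: Human UCH37 enzyme supplied as purified proteasome complex | Schedule: 30 min compound-proteasome preincubation then 25 min substrate reaction, room temperature | Detection: AMC fluorescence from Ub-AMC cleavage, excitation 355 nm, emission 460 nm | Benchmarks: Wells without proteasome as full block, compound-free enzyme plus substrate as uninhibited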
Rev-erbA mod – modulators of human Rev-erb alpha DNA binding; AID 1259318; Rev-erbα–FITC-DNA binding, fluorescence polarization, 90 min; activity, % at 10 µM; actives 0.79% (n = 370,000);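 active = activity above about 14%, limit read from the data; passing the limit was not always enough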;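 also: 0% = DMSO wells with 35 nM protein and 100% = DMSO wells with 750 nM protein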
Yeast superoxide – yeast age-related superoxide inhibition as caloric restriction mimetic. S. cerevisiae aged cells, superoxide DHE fluorescence; hits give low values. superoxide response (% of plate mean), % at 10 µM. actives 0.18% (n = 330,000);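 active = superoxide response under a set limit, about three screen SD below normal, cut at about 65% in these data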;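 also: yeast aged for seven days with compound at 30 °C before DHE staining; 100% = average MFI of all compound-treated wells on the plate with controls excluded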
Rce1 inh – blocks yeast Ras-converting enzyme; Q03530; yeast membranes, quenched prenylated peptide cleavage fluorescence; calls only; actives 0.27% (n = 290,000);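 active = fall in fluorescence gain of 50% or more versus controls, with final raw signal at or below 3038400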;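 also: plate controls were neutral control wells for no effect and wells lacking membranes for full effect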
Target sequence (Q03530 whole entry, looked up): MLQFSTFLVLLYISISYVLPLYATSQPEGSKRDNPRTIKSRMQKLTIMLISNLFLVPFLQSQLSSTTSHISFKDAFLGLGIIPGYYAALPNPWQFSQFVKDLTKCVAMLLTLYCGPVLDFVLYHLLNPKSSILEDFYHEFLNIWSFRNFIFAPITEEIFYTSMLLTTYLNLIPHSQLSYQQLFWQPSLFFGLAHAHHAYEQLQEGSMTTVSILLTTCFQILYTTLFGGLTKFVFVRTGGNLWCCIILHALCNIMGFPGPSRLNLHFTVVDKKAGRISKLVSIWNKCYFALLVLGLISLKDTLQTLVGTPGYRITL
PG9 Ab binder – binds the HIV-1 gp120 antibody PG9; TR-FRET gp120-PG9 antibody binding; inhibition, % at 6.7 µM; actives 0.43% (n = 360,000); in the data active = inhibition above about 8.5%
An asterisk follows results filed as active. In the library only some 1.9% were active in any assay of this set; here they are far more common.

Results for NS(=O)(=O)c1ccc(CCNC(=O)c2ccc(Cl)s2)cc1 ?
MIN6 prolif: 1; UCH37 DUB inh: 3; Rev-erbA mod: 3; Yeast superoxide: 118; Rce1 inh: inactive; PG9 Ab binder: 2

How did Cc1ccc(CN2CCNC(=O)C2CC(=O)NC2CCCCCC2)o1 (centres undefined) do in these assays?
MIN6 prolif: 0; Rev-erbA mod: -2; Yeast superoxide: 91; Rce1 inh: active; PG9 Ab binder: -2

How did CC(=NNC(=O)Cc1ccc(O)cc1)c1cccnc1 do in these assays?
UCH37 DUB inh: 1

How did CCCCCCCCCCOC(=O)Cn1c(COc2ccccc2C)[n+](C)c2ccccc21 do in these assays?
MIN6 prolif: -5; Yeast superoxide: 90; Rce1 inh: active

Results for CC(=O)N1CCN(CCN2C(C)=CC(=C(C#N)C#N)C=C2C)CC1 ?
MIN6 prolif: -4; UCH37 DUB inh: 9; Rev-erbA mod: 5; Yeast superoxide: 101; Rce1 inh: inactive; PG9 Ab binder: -1

How did CCSCCOC(=O)C1=C(C)NC(=O)NC1c1ccccc1 (centres undefined) do in these assays?
MIN6 prolif: 3; UCH37 DUB inh: 2; Rev-erbA mod: -5; Yeast superoxide: 95; Rce1 inh: active; PG9 Ab binder: 1

How did CN1CCN(c2ccc(-c3ccc4ccccc4n3)cc2)CC1 do in these assays?
UCH37 DUB inh: -61; Rev-erbA mod: -1; Rce1 inh: inactive; PG9 Ab binder: 1

How did COc1ccc2[nH]c(=O)c(CN(C)C(=O)c3cccs3)cc2c1 do in these assays?
MIN6 prolif: -1; UCH37 DUB inh: -45; Rev-erbA mod: 6; Yeast superoxide: 98; Rce1 inh: inactive; PG9 Ab binder: 1

Results for CC(=NNc1ccc([N+](=O)[O-])cc1)c1cc2ccccc2o1 ?
UCH37 DUB inh: -1

Results for Cc1ccccc1-c1cc(C(=O)NCc2cccc(C(F)(F)F)c2)nn1CC1CC(c2cccc([N+](=O)[O-])c2)=NO1 (centres undefined) ?
MIN6 prolif: -4; UCH37 DUB inh: 35*; Rev-erbA mod: -3; Yeast superoxide: 103; PG9 Ab binder: -1

What do the screens show for `CCN(CC)CCNC(=O)CSc1c2c(nc3cc(Cl)ccc13)CCCC2`?
MIN6 prolif: -6; UCH37 DUB inh: 9; Rev-erbA mod: -1; Yeast superoxide: 91; Rce1 inh: active; PG9 Ab binder: -2

How did COc1ccc(-c2cc(C(=O)Nc3cc(C)on3)no2)cc1 do in these assays?
MIN6 prolif: 0; UCH37 DUB inh: 1; Rev-erbA mod: 0; Yeast superoxide: 115; Rce1 inh: inactive; PG9 Ab binder: 2

Results for Cc1nc(-c2ccccc2)sc1-c1n[nH]c(=S)n1C ?
MIN6 prolif: -3; UCH37 DUB inh: -14; Rev-erbA mod: 0; Yeast superoxide: 99; Rce1 inh: inactive; PG9 Ab binder: 1

What do the screens show for `Cc1cc(C)c2cc(C#N)c(NCCCNC(=O)CCC(=O)O)nc2c1`?
MIN6 prolif: -3; UCH37 DUB inh: -165; Rev-erbA mod: 3; Yeast superoxide: 97; Rce1 inh: active; PG9 Ab binder: -4

What do the screens show for `O=S(=O)(O)c1cc2oc(-c3ccccc3)nc2c2ccccc12`?
MIN6 prolif: -3; UCH37 DUB inh: -250; Rev-erbA mod: -7; Yeast superoxide: 109; Rce1 inh: active; PG9 Ab binder: 1

How did COc1ccc(C2/C(=C(/O)c3ccc4c(c3)CC(C)O4)C(=O)C(=O)N2CCCN2CCOCC2)cc1 (centres undefined) do in these assays?
MIN6 prolif: 0; UCH37 DUB inh: 21*; Rev-erbA mod: 14; Yeast superoxide: 100; Rce1 inh: inactive; PG9 Ab binder: 0

Results for Cn1c(=O)c(C(=O)NCCO)c(O)c2ccccc21 ?
MIN6 prolif: -2; UCH37 DUB inh: -1; Rev-erbA mod: -2; Yeast superoxide: 102; Rce1 inh: active; PG9 Ab binder: -1

Results for C(=NN1CCN(C2c3ccccc3-c3ccccc32)CC1)c1ccccn1 ?
UCH37 DUB inh: 5

How did c1ccc(CCNc2ccnc3cc4ccccc4cc23)cc1 do in these assays?
UCH37 DUB inh: inactive; Rev-erbA mod: 6; Rce1 inh: active; PG9 Ab binder: -13

How did Cc1ccc(N(CC(=O)NN=Cc2ccco2)S(=O)(=O)c2ccccc2)cc1 do in these assays?
UCH37 DUB inh: 2

What do the screens show for `Cc1cccc(C)c1NC(=O)CN(C)CC(=O)Nc1ccccc1Oc1ccccc1`?
MIN6 prolif: -3; UCH37 DUB inh: 28*; Rev-erbA mod: 1; Yeast superoxide: 100; Rce1 inh: inactive; PG9 Ab binder: 0

How did Cc1[nH][nH]c(=O)c1C(c1ccc(-c2ccc(C(=O)O)cc2)o1)c1c(C)[nH][nH]c1=O do in these assays?
UCH37 DUB inh: 23*; Rev-erbA mod: -3; PG9 Ab binder: -3

What do the screens show for `Cc1ccc(C(=O)NN=Cc2cn(Cc3ccccc3)c3ccccc23)cn1`?
UCH37 DUB inh: 0

How did CC(NC(=O)Nc1ccccn1)N1C(=O)C2C3C=CC(C3)C2C1=O (centres undefined) do in these assays?
MIN6 prolif: 0; UCH37 DUB inh: 23*; Rev-erbA mod: 4; Yeast superoxide: 100; Rce1 inh: inactive; PG9 Ab binder: -1

What do the screens show for `COC(=O)[C@@]12CCCN1[C@H](c1ccc(-c3ccc(C(C)=O)cc3)c(OC)c1)[C@H]1C(=O)N(C)C(=O)[C@H]12`?
MIN6 prolif: 0; UCH37 DUB inh: 4; Rev-erbA mod: 3; Yeast superoxide: 89; PG9 Ab binder: 2

How did O=c1c2c(nc3cc(-c4ccc(F)cc4)[nH]n13)CCC2 do in these assays?
MIN6 prolif: 0; Rev-erbA mod: 2; Yeast superoxide: 97; Rce1 inh: inactive; PG9 Ab binder: -2

Results for O=C(CNC(=O)c1ccco1)NN=Cc1c[nH]c2ccccc12 ?
UCH37 DUB inh: 5

Results for CC1CCCC(C)N1C(=O)COC(=O)c1ccc(S(=O)(=O)N(C)c2ccccc2)cc1 (centres undefined) ?
MIN6 prolif: -5; UCH37 DUB inh: 0; Rev-erbA mod: 3; Yeast superoxide: 91; PG9 Ab binder: 0

What do the screens show for `CCOc1ccc(OCC)c(NC(=O)c2nnn(CC(=O)Nc3cc(C)cc(C)c3)c2N)c1`?
MIN6 prolif: -2; UCH37 DUB inh: -41; Rev-erbA mod: -2; Yeast superoxide: 102; Rce1 inh: active; PG9 Ab binder: 0

What do the screens show for `CCc1cc(N2CCOCC2)cc2c1[nH]c1ccccc12`?
MIN6 prolif: 2; UCH37 DUB inh: -240; Rev-erbA mod: 1; Yeast superoxide: 93; Rce1 inh: active; PG9 Ab binder: -1

How did CCN(c1ccc(NC(=O)COC(=O)c2cc3ccccc3oc2=O)cc1)C(C)C do in these assays?
MIN6 prolif: -2; UCH37 DUB inh: -2; Rev-erbA mod: 0; Yeast superoxide: 97; Rce1 inh: inactive; PG9 Ab binder: -3

How did CN(/C=C/C(=C/C=[N+](C)c1ccccc1)OCCCS(=O)(=O)[O-])c1ccccc1 do in these assays?
MIN6 prolif: -4; UCH37 DUB inh: 21*; Rev-erbA mod: -8; Yeast superoxide: 94; Rce1 inh: inactive; PG9 Ab binder: 0

Results for COc1ccc(C=NNc2ncc(C(F)(F)F)cc2Cl)c(OC)c1OC ?
UCH37 DUB inh: 1

Results for COc1ccc(/C=C\c2cc(OC)c(OC)cc2CC[N+](C)(C)C)cc1OC ?
MIN6 prolif: -1; UCH37 DUB inh: -85; Rev-erbA mod: -3; Yeast superoxide: 109; Rce1 inh: active; PG9 Ab binder: -2
